Experimental data as given in ChEMBL document CHEMBL4265873, “Design and discovery of silybin analogues as antiproliferative compounds using a ring disjunctive - Based, natural product lead optimization approach” (Eur J Med Chem, 2017).
Activity calls are given as the source filed them. No cut-off for these calls is given here.

What was measured:
2008 [1] = assay: Induction of apoptosis in human OV2008 cells assessed as apoptosis cells level at 4 uM incubated for 12 hrs by Alexa Fluor 488 annexin V and mito-tracker red CMXRos dye staining based flow cytometry (reference value: 19.6%); assay type: functional
In short: (§1)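 Cells in complete medium were treated with 0, 2 or 4 µM for 12 h, then trypsinised. They were stained with MitoTracker Red (4 µL of 10 µM working solution per 1 mL of cells) for 30 min at 37 °C under 5% CO2. Cells were then resuspended in annexin-binding buffer with Alexa Fluor 488 annexin V for 15 min. Flow cytometry emission read at 530 and 585 nm. Two independent experiments, each in triplicate.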

2008 [2] = assay: Cytotoxicity in human OV2008 cells assessed as reduction in cell viability incubated for 68 hrs by MTT assay; assay type: functional, cell-based; conditions: Homo sapiens, 2008, 68 h
In short: (§2)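 Cells were trypsinised and seeded at 5x10^3 cells/well. Compound was added at 0, 0.1, 0.3, 1, 3, 10, 30 and 100 µM for 68 h. MTT (4 mg/mL solution) was then added for 4 h, and the formazan was dissolved in DMSO. Absorbance read at 570 nm. IC50 was derived from % survival across the eight concentrations. Mean ± SD of three independent experiments, each in triplicate.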

CHO = assay: Cytotoxicity in CHO cells assessed as reduction in cell viability incubated for 68 hrs by MTT assay; assay type: cell-based; conditions: Cricetulus griseus; in short: as §2
HEK293 = assay: Cytotoxicity in HEK293 cells assessed as reduction in cell viability incubated for 68 hrs by MTT assay; assay type: cell-based; conditions: Homo sapiens, HEK293, 68 h; in short: as §2
Homo sapiens [3] = organism: Homo sapiens; assay: Inhibition of tubulin alpha in human OV2008 cells assessed as induction of disturbance in cellular microtubule shape and integrity by measuring cell shrinkage and rounding at 2 to 4 uM after overnight incubation by immunofluorescence analysis; assay type: cell-based
2008 [4] = assay: Induction of apoptosis in human OV2008 cells assessed as apoptosis cells level at 2 uM incubated for 12 hrs by Alexa Fluor 488 annexin V and mito-tracker red CMXRos dye staining based flow cytometry (reference value: 19.6%); assay type: functional; in short: as §1
2008 [5] = assay: Induction of cell cycle arrest in human OV2008 cells assessed as cell accumulation at S phase at 2 uM incubated for 12 hrs by propidium iodide staining based flow cytometry (reference value: 5.2%); assay type: functional
In short: (§3)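 OV2008 cells were plated at 1x10^6 cells/well and incubated with 0, 2 or 4 µM for 12 h. Cells were trypsinised, washed and resuspended in ice-cold PBS, then stained with propidium iodide for at least 15 min. Phase distribution was measured by flow cytometry. Means ± SD of three independent experiments in triplicate.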

Homo sapiens [6] = organism: Homo sapiens; assay: Inhibition of tubulin alpha in human OV2008 cells assessed as reduction in alpha-tubulin fluorescence at 2 to 4 uM after overnight incubation by immunofluorescence analysis; assay type: cell-based
2008 [7] = assay: Induction of cell cycle arrest in human OV2008 cells assessed as cell accumulation at G1 phase at 2 uM incubated for 12 hrs by propidium iodide staining based flow cytometry (reference value: 79.1%); assay type: functional; in short: as §3
[8] = Selectivity index, ratio of IC50 for cytotoxicity in CHO cells incubated for 68 hrs by MTT assay to IC50 for cytotoxicity in human A2780 cells incubated for 68 hrs by MTT assay; assay type: toxicity, cell-based; conditions: Chinese hamster (CHO cells), CHO cells versus A2780 cells, read-out: Ratio IC50
2008 [9] = assay: Induction of cell cycle arrest in human OV2008 cells assessed as cell accumulation at subG1 phase at 2 uM incubated for 12 hrs by propidium iodide staining based flow cytometry (reference value: 11.3%); assay type: functional; in short: as §3
2008 [10] = assay: Induction of cell cycle arrest in human OV2008 cells assessed as cell accumulation at subG1 phase at 4 uM incubated for 12 hrs by propidium iodide staining based flow cytometry (reference value: 11.3%); assay type: functional; in short: as §3
2008 [11] = assay: Reduction in alpha-tubulin expression human OV2008 cells at 2 to 4 uM measured after overnight incubation by Western blot analysis; assay type: functional, cell-based
2008 [12] = assay: Induction of morphological changes in human OV2008 cells at 1 to 4 uM incubated for 68 hrs; assay type: functional, cell-based
In short: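 OV2008 and A2780 cells, with CHO alongside, were exposed to 0, 1, 2 or 4 µM for 68 h. Each triplicate treatment was photographed at 20X under an inverted microscope to assess morphology.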

MDA-MB-231 = assay: Cytotoxicity in human MDA-MB-231 cells assessed as reduction in cell viability incubated for 68 hrs by MTT assay; assay type: functional, cell-based; conditions: MDA-MB-231, 68 h; in short: as §2
2008 [13] = assay: Induction of cell cycle arrest in human OV2008 cells assessed as cell accumulation at S phase at 4 uM incubated for 12 hrs by propidium iodide staining based flow cytometry (reference value: 5.2%); assay type: functional; in short: as §3
2008 [14] = assay: Induction of cell cycle arrest in human OV2008 cells assessed as cell accumulation at G1 phase at 4 uM incubated for 12 hrs by propidium iodide staining based flow cytometry (reference value: 79.1%); assay type: functional; in short: as §3
Homo sapiens [15] = organism: Homo sapiens; assay: Inhibition of tubulin alpha in human OV2008 cells assessed as induction of disturbance in cellular microtubule shape and integrity at 2 to 4 uM after overnight incubation by immunofluorescence analysis; assay type: cell-based
OV2008 (Homo sapiens) = assay: Induction of cell cycle arrest in human OV2008 cells assessed as increase in cell accumulation at subG1 phase at 2 to 4 uM incubated for 12 hrs by propidium iodide staining based flow cytometry
[16] = Selectivity index, ratio of IC50 for cytotoxicity in human CRL1459 cells incubated for 68 hrs by MTT assay to IC50 for cytotoxicity in human A2780 cells incubated for 68 hrs by MTT assay; assay type: toxicity, cell-based; conditions: CRL1459 cells versus A2780 cells, read-out: Ratio IC50
A2780 [17] = assay: Inhibition of cell proliferation of human A2780 cells at 1 to 8 uM incubated for 10 to 50 hrs; assay type: functional, cell-based
In short: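 OV2008 or A2780 cells were seeded at low density (1x10^3 cells/well) and given 0, 2, 4 or 8 µM. Live-cell images were taken every 2 h for up to 48 h. Confluence at each time point was quantified with a confluence mask and plotted as timeline curves. Means ± SD of three independent experiments.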

A2780 [18] = assay: Induction of apoptosis in human A2780 cells assessed as apoptosis cells level at 2 uM incubated for 12 hrs by Alexa Fluor 488 annexin V and mito-tracker red CMXRos dye staining based flow cytometry (reference value: 0.0%); assay type: functional; in short: as §1
2008 [19] = assay: Potency index, ratio of IC50 for silybin to IC50 for test compound for cytotoxicity in human OV2008 cells assessed as reduction in cell viability incubated for 68 hrs by MTT assay; assay type: functional
[20] = Selectivity index, ratio of IC50 for cytotoxicity in human CRL1459 cells incubated for 68 hrs by MTT assay to IC50 for cytotoxicity in human OV2008 cells incubated for 68 hrs by MTT assay; assay type: toxicity, cell-based; conditions: CRL1459 cells versus OV2008 cells, read-out: Ratio IC50
MCF7 = assay: Cytotoxicity in human MCF7 cells assessed as reduction in cell viability incubated for 68 hrs by MTT assay; assay type: functional, cell-based; conditions: MCF7, 68 h; in short: as §2
A2780 [21] = assay: Potency index, ratio of IC50 for silybin to IC50 for test compound for cytotoxicity in human A2780 cells assessed as reduction in cell viability incubated for 68 hrs by MTT assay; assay type: functional

O=C(/C=C/c1cccc(OCc2ccccc2)c1)c1ccc(O)cc1 gave an Activity 2008 [1] of 42.5%, an IC50 2008 [2] of 800 nM and an IC50 (CHO) of 8100 nM. The IC50 (HEK293) was 5400 nM, the inhibition (Homo sapiens [3]) was “Active” and the Activity 2008 [4] was 38.1%. For the same compound, the Activity 2008 [5] was 4.4%, the inhibition (Homo sapiens [6]) was “Active” and the Activity 2008 [7] was 58.4%. The selectivity ratio at 68 h [8] was 6 to 30, the Activity 2008 [9] was 25.5% and the Activity 2008 [10] was 33.9%. The Activity 2008 [11] was “Active”, the Activity 2008 [12] was “Active” and the IC50 (MDA-MB-231) was 2900 nM. The Activity 2008 [13] was 5.2%, the Activity 2008 [14] was 45.3% and the inhibition (Homo sapiens [15]) was “Active”. The Activity (OV2008 (Homo sapiens)) was “Dose-dependent effect”, the selectivity ratio at 68 h [16] was 6 to 30 and the inhibition (A2780 [17]) was “Active”. The Activity (A2780 [18]) was 37.3%, the “Ratio IC50” value 2008 [19] was 30 - 200 and the selectivity ratio at 68 h [20] was 6 to 30. The IC50 (MCF7) was 2800 nM and the “Ratio IC50” value (A2780 [21]) was 30 - 200.
